Among the data in ChEMBL document CHEMBL1128306, “Design, synthesis, and evaluation of A/C/D-ring analogs of the fungal metabolite K-76 as potential complement inhibitors” (J Med Chem, 1995) are IC50 and inhibition values, retold here.

A short description of test [1]: Inhibitory activity against hemolysis (complement-mediated erythrocyte lysis) of antibody-sensitized sheep erythrocytes using human serum as complementary source. In kind it is functional. The method, boiled down: (§1)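 Antibody-sensitized sheep erythrocytes were exposed to compounds and to human serum in 0.1 M HEPES, 0.15 N NaCl, pH 7.4. Serum dilution was pre-set to lyse 80–90% of cells. Incubation 60 min at 37 °C, then centrifugation and supernatant A410 for hemoglobin release. Triplicate controls without serum were subtracted. Inhibition is relative to the no-compound sample.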

The species entered for test [2] is Homo sapiens. The experiment in a line: Inhibitory activity against mitogen-stimulated PBL proliferation; Range 1.7-2.8 mM. In kind it is functional.
The species named for test [3] is Homo sapiens. The experiment in a line: Inhibitory activity against mitogen-stimulated PBL proliferation. The test is classed as functional.
A further test deals with T-cell. The experiment in a line: Inhibitory activity against lectin-stimulated T cell proliferation. The test is classed as functional, cell-based.
Test [4] in a line: Inhibitory activity against C5a production by activated human serum complement. The test is classed as functional. The gist of the method: (§2)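 Human serum aliquots (400 μL) equilibrated at 37 °C with varying compound concentrations in 0.1 M Hepes, 0.15 N NaCl, pH 7.4. Complement activated with heat-aggregated IgG at 14 mg/mL, 10 min at 37 °C. C3a[desArg] and C5a[desArg] were measured by radioimmunoassay. Triplicates were averaged. Fractional inhibition is relative to the no-compound sample and the background without aggregated IgG.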

The nature of test [5]: Inhibitory activity against hemolysis of antibody-sensitized sheep erythrocytes using human serum as complementary source in multiple assay. The test is classed as functional. The gist of the method: as §1
Test [6] in a line: (§3) Compound was tested to inhibit the production of C5a relative to C3a. The test is classed as functional, Homo sapiens. The method, boiled down: as §2
The nature of test [7]: as §3. The test is classed as functional, Homo sapiens. The gist of the method: as §2
This is another data set of the same source.

Some results are limits rather than exact numbers.

For the compound `CC1=CCC(C2(C)Cc3c(O)ccc(C(=O)O)c3O2)CC1` (stereo not given), the results for the IC50 result (in test [1]; in the test listed under Homo sapiens [2]) were “Less Effective” and less than 2800 µM, respectively.
Turning to `C[C@@H]1CCC2C(C)(C)[C@H](O)[C@H](O)C[C@]2(C)[C@@]12Cc1c(O)cc(C(=O)O)c(C=O)c1O2` (stereo not given in full), the IC50 in test [1] (read-out: IC50) turned out to be 300 µM; in the test filed under Homo sapiens [3], 500 µM; in test [4], 3000 µM; in test [5], 570 µM. In addition, the inhibition result in the test on T-cell is listed as “Inhibit”.
In the case of `COc1ccc(C(=O)O)c2c1CC(C)(C1CC=C(C)CC1)O2` (stereo not given), the values for the IC50 (in the test filed under Homo sapiens [2]; in test [6]; in test [7]) were less than 2800 µM, 8000 µM and 6000 µM, respectively.
